From ChEMBL document CHEMBL2169854, “New insight into the central benzodiazepine receptor-ligand interactions: design, synthesis, biological evaluation, and molecular modeling of 3-substituted 6-phenyl-4H-imidazo[1,5-a][1,4]benzodiazepines and related compounds” (J Med Chem, 2011)
Active and inactive are the calls of the source. No cut-off for these calls is given here.

Experiments:
[1] = Displacement of [3H]flumazenil from central benzodiazepine receptor in human cortical membrane after 90 mins by beta liquid scintillation counting; format: cell membranes
[2] = molecular target: T1, GABA-A receptor; alpha-1/beta-2/gamma-2 (Homo sapiens) (UniProt P14867+P47870+P18507); assay: (§1) Antagonist at human recombinant GABA-A alpha1beta2gamma2L receptor expressed in Xenopus laevis oocytes assessed as blockade of diazepam-induced potentiation of GABA-induced chloride current at 10 uM incubated 60 seconds before addition of GABA measured after 30 seconds at holding potential -70 mV by two-microelectrode voltage clamp technique; format: functional, cell-based; details: Oocyte
Method in brief: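 Oocytes expressing human α1β2γ2L, α2β1γ2L or α5β2γ2L receptors were clamped at −70 mV. Compound at 10 μM was tested against the enhancement of the GABA EC10 response by 1.0 μM diazepam, with 60 s preapplication and 30 s coapplication. The response was expressed as percent potentiation, from 2–3 oocytes.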

[3] = molecular target: T2, GABA A receptor alpha-1/beta-1/gamma-2 (Homo sapiens) (UniProt P14867+P18507+P18505); assay: as §1, with “alpha1beta1gamma2L” for “alpha1beta2gamma2L”; format: functional, cell-based; details: Oocyte
[4] = tested on: Mus musculus; assay: […] activity in mouse assessed as effect on spontaneous motility measuring number of movements on plane board at 10 mg/kg, po after 5 mins by hole-board test relative to CMC-treated control; format: functional, organism-based; parameters: dose 10 mg/kg
Method in brief: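 Mice dosed orally in 1% CMC were placed singly on a 16-hole board for 5 min. Photocells counted plane movements (spontaneous motility) and hole explorations. Groups of 12–15 mice were compared with CMC controls.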

[5] = species: Rattus norvegicus; assay: Agonist activity at central benzodiazepine receptor in Sprague-Dawley rat cerebrocortical synaptoneurosomes assessed as increase in GABA-induced [36]chloride ion flow after 10 seconds by beta liquid scintillation counting; format: functional
Method in brief: (§2)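 Cerebral cortex from male Sprague-Dawley rats was homogenised and filtered, and synaptoneurosomes were washed in HEPES pH 7 buffer (145 mM NaCl, 5 mM KCl, 5 mM MgCl2, 1 mM CaCl2, 10 mM glucose). Aliquots of 1.5–2 mg protein were preincubated 10 min at 30 C. Drug was added with 0.2 μCi 36Cl−, uptake was stopped at 10 s, and filter-bound radioactivity was counted by scintillation.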

[6] = species: Homo sapiens; assay: Ratio of Ki for central benzodiazepine receptor in human cortical membrane to Ki for central benzodiazepine receptor in human cortical membrane in presence of 50 uM GABA; format: cell membranes
[7] = tested on: Oocyte; assay: (§3) Modulation of human recombinant GABA-A alpha5beta2gamma2L receptor expressed in Xenopus laevis oocytes assessed as effect on GABA-induced chloride current at 1 uM incubated 60 seconds before addition of GABA measured after 30 seconds at holding potential -70 mV by two-microelectrode voltage clamp technique relative to control; format: cell-based
[8] = molecular target: T2, GABA A receptor alpha-1/beta-1/gamma-2 (Homo sapiens); assay: as §3, with “alpha1beta1gamma2L” for “alpha5beta2gamma2L”; format: cell-based; details: Oocyte
[9] = molecular target: T3, GABA A receptor alpha-2/beta-2/gamma-2 (Homo sapiens, UniProt P18507+P47869+P47870); assay: Displacement of [3H]flumazenil from human recombinant GABA-A alpha2beta2gamma2L receptor expressed in HEK293 cells; format: cell-based
T3 sequence (P47870 whole entry): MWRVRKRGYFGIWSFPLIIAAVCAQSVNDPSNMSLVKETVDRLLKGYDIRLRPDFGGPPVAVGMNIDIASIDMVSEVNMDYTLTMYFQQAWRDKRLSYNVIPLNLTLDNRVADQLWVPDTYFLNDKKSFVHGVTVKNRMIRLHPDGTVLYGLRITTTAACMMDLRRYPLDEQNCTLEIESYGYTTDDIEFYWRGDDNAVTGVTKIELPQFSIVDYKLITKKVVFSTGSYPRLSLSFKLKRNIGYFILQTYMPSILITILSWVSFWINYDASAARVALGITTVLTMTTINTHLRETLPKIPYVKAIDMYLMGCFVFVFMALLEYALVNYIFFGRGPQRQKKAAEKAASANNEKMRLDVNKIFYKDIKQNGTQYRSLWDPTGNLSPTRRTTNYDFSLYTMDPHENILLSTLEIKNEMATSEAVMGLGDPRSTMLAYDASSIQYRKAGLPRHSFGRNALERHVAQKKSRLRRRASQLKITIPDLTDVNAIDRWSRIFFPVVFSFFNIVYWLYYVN
T3 sequence (P18507 whole entry): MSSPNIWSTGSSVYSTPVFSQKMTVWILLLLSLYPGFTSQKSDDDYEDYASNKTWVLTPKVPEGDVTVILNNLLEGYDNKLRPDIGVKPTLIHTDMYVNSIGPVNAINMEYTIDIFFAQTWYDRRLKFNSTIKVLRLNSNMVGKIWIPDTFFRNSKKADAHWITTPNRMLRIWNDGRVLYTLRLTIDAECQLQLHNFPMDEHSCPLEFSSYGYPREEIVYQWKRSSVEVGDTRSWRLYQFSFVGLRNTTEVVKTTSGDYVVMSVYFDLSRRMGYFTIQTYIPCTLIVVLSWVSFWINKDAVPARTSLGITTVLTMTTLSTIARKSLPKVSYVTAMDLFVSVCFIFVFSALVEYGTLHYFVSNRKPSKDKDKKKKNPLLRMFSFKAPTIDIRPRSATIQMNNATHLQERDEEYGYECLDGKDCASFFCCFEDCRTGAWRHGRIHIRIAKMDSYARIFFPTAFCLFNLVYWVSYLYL
T3 sequence (P47869 whole entry): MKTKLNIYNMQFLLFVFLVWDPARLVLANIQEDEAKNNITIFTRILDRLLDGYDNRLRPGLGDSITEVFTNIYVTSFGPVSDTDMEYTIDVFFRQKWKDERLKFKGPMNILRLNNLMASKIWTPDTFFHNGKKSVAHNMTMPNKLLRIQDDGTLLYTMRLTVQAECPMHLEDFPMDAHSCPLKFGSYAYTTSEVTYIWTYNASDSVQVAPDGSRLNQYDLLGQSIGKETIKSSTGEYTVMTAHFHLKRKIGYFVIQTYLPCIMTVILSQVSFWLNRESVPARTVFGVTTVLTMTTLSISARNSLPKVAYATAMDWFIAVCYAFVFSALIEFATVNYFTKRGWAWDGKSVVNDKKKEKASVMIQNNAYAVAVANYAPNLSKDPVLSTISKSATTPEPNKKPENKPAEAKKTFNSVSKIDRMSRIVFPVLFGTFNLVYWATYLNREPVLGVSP
Method in brief: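 Membranes came from stably transfected HEK293 lines expressing α2β2γ2 or α5β3γ2, grown in MEM/EBSS with 10% FCS at 37 C, and were resuspended in 10 mM potassium phosphate pH 7.4 with 100 mM KCl. […] At least six concentrations were tested, DMSO ≤1%. Ki was obtained by Cheng–Prusoff from n = 3 experiments run in triplicate.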

[10] = molecular target: T1, GABA-A receptor; alpha-1/beta-2/gamma-2 (Homo sapiens); assay: as §3, with “alpha1beta2gamma2L” for “alpha5beta2gamma2L”; format: cell-based; details: Oocyte
[11] = species: Rattus norvegicus; assay: Partial agonist activity at central benzodiazepine receptor in Sprague-Dawley rat cerebrocortical synaptoneurosomes assessed as increase in GABA-induced [36]chloride ion flow after 10 seconds by beta liquid scintillation counting; format: functional; method in brief: as §2

CCOC(=O)c1ncn2c1CN=C(c1ccc(F)cc1)c1cc(F)ccc1-2
Ki [1]: 22.3 nM
Activity [2]: Active
Activity [3]: Active
Activity [4]: inactive
Activity [5]: Active
Ratio Ki [6]: 1.05
Activity [7]: -1%
Activity [8]: -7.5%
Ki [9]: 60 nM
Activity [10]: -13%

CCOC(=O)c1ncn2c1CN=C(c1ccc(C)cc1)c1ccccc1-2
Ki [1]: 18.5 nM
Activity [2]: Active
Activity [3]: Active
Ratio Ki [6]: 1.1
Activity [7]: -4%
Activity [8]: 0%
Ki [9]: 105 nM
Activity [10]: 8%
Activity [11]: Active
